Data as given in article PMC2819108 (Bioorganic & medicinal chemistry, 2009).

Assays:
MCF-7 cells = assay: Cell cycle assay; type: cell-based, human; conditions: up to 5 μM; 48 h treatment; Fig. 3
Procedure, shortened: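 MCF-7 cells at 2×10^5 cells/ml were seeded in DMEM with 5% fetal calf serum and left overnight at 37 °C to attach. Different concentrations of test compound were then added. After 48 h of treatment, cell-cycle distribution was measured by flow cytometry.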

A-10 cells = assay: Loss of microtubules in A-10 cells; type: cell-based; conditions: 20 μM compound; Fig. 2
rat thoracic aorta rings = assay: Aortic ring assay; conditions: 5 μM; day 6; Fig. 5
Procedure, shortened: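 Thoracic aortas from normal 1–2-month-old rats were excised into ice-cold PBS, cleaned of fibroadipose tissue, and cut into 1–1.5 mm cross-sections. Sections were washed five times in PBS, embedded in Matrigel on coverslips, and held 15 min at 37 °C, 5% CO2. EBM2 containing test compound (1–100 µM) was then added. Sprouting was examined on day 6 against an untreated control.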

[1] = test system: HUVEC (human umbilical vein endothelial cells); assay: Angiogenesis assay in vitro; type: cell-based; conditions: 1 μM; 16 h treatment; Fig. 4
Procedure, shortened: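 HUVEC (1×10^5 cells) seeded on Matrigel in EBM-2 medium and treated with the test compound over several dose ranges (figure panels: 1 and 10 µM, with untreated control). Tube formation was observed after 16 h of treatment.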

[2] = test system: 54 human cancer cell lines; assay: NCI human cancer cell proliferation assay; type: cell-based; conditions: 48 h, read-out: GI50 in 16 of the 54 cell lines
Procedure, shortened: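 The NCI human tumour cell line panel was exposed to test compound at five concentrations in 10-fold serial dilution for 48 h. Growth inhibition was read as total cell protein by sulforhodamine B assay. GI50 was calculated from log dose-response curves.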

[3] = test system: MCF-7 human breast carcinoma cells; assay: MCF-7 cell proliferation assay; type: cell-based; conditions: relative to CA-4

Row | SMILES | effect on MCF-7 cell cycle (G2/M phase arrest) (MCF-7 cells) | effect on interphase microtubule network of A-10 cells (A-10 cells) | functional angiogenesis in aortic ring assay (sprout formation) (rat thoracic aorta rings) | HUVEC tube formation [1] | GI50 [2] | fold less active than CA-4 as inhibitor of MCF-7 cell growth [3]
1 | COc1ccc(/C=C/C(=O)c2cc(OC)c(OC)c(OC)c2)cc1B(O)O [compound 4, 2-Methoxy-5-[(1E)-3-oxo-3-(3,4,5-trimethoxyphenyl)prop-1-en-1-yl]boronic acid] | did not cause significant G2/M phase arrest | extensive thinning of the network of microtubules | dramatically inhibited functional angiogenesis | significantly inhibited the tube formation | 10 to 200 nM | 
2 | COc1ccc(/C=C/C(=O)c2cc(OC)c(OC)c(OC)c2)cc1O [compound 6, (2E)-3-(3-Hydroxy-4-methoxyphenyl)-1-(3,4,5-trimethoxyphenyl) prop-2-en-1-one] |  | complete disappearance of the microtubule network |  |  |  | 3–4 fold
